# Experimental data collected from several papers.
# Compare with care: the assays were run in different laboratories.
# Organism: Mycobacterium tuberculosis
# Read-out: microbial growth
Structure (SMILES),test,test system,setting,quantity,value
Nc1nc(-c2ccc(-c3ccccc3)cc2)nc2c1ncn2[C@@H]1O[C@H](COS(=O)(=O)NC(=O)c2ccccc2O)[C@@H](O)[C@H]1O,,H37RV,pH 6.6,MIC99,25 to 50 µM
O=C(Nc1cc2nc(C3CCCCC3)[nH]c2cc1N1CCCC1)OCc1ccccc1,resazurin,H37RV,,MIC99,1.56 mg/L
CCOC(=O)c1c(NC(=O)c2c(F)c(F)c(F)c(F)c2F)sc2c1CCN(C(=O)OC(C)(C)C)C2,resazurin,H37RV,,MIC,< 100 µM
CC(=O)[C@]1(O)Cc2c(O)c3c(c(O)c2[C@@H](O[C@H]2C[C@H](N)[C@H](O)[C@H](C)O2)C1)C(=O)c1ccccc1C3=O,resazurin,H37RV,,MIC,80 µM
CCCCOC(=O)Nc1cc2nc(C3CCCCC3)[nH]c2cc1N1CCCC1,resazurin,H37RV,,MIC99,0.39 mg/L
Cc1cc2nc(C(=O)O)cc(-c3ccccc3Cl)c2c(C)c1-c1ccncc1,,H37RV,,MIC90,80 µM
Nc1nc(-c2cccc(-c3ccccc3)c2)nc2c1ncn2[C@@H]1O[C@H](COS(=O)(=O)NC(=O)c2ccccc2O)[C@@H](O)[C@H]1O,,H37RV,pH 6.6,MIC99,25 to 50 µM
Cc1cccc(C)c1-c1ccnc2cc(C)c(-c3ccc(CN4CCOCC4)cc3)c(C)c12,,H37RV,,MIC90,5 µM
Nc1sc2c(c1C(=O)NC13CC4CC(CC(C4)C1)C3)CCCC2,resazurin,H37RV,,MIC,> 300 µM
CO[C@H]1/C=C/O[C@@]2(C)Oc3c(C)c(O)c4c(O)c(c(/C=N/N5CCN(C)CC5)c(O)c4c3C2=O)NC(=O)/C(C)=C\C=C\[C@H](C)[C@H](O)[C@@H](C)[C@@H](O)[C@@H](C)[C@H](OC(C)=O)[C@@H]1C,resazurin,ATCC27294 H37RV,7 days,MIC,0.06 mg/L
[H]/N=C(/N)N[C@H]1[C@H](O)[C@@H](O)[C@H](O[C@@H]2O[C@@H](C)[C@](O)(C=O)[C@H]2O[C@@H]2O[C@@H](CO)[C@H](O)[C@@H](O)[C@@H]2NC)[C@@H](N/C(N)=N\[H])[C@@H]1O,disc diffusion,ATCC25177,"5 µg/disc, 12 days",inhibition zone,30 mm
Nc1sc2c(c1C(=O)O)CCN(C(=O)OCc1ccccc1)C2,resazurin,H37RV,,MIC,> 300 µM
Cc1cc2nc(C(=O)N(C)C)cc(-c3ccccc3Cl)c2c(C)c1-c1ccncc1,,H37RV,,MIC90,20 µM
CCOC(=O)c1c(NC(=O)c2c(F)c(F)c(F)c(F)c2F)sc2c1CCN(CC)C2,resazurin,H37RV,,IC50,0.65 µM
COc1cccc2c1C(=O)c1c(O)c3c(c(O)c1C2=O)C[C@@](O)(C(C)=O)C[C@@H]3O[C@H]1C[C@H](N)[C@H](O)[C@H](C)O1,resazurin,H37RV,,MIC,1.25 µM
